# MsrA act: bovine methionine sulfoxide reductase A activation | purified bovine MsrA, absorbance read-out | activation, % at 10.6 µM | actives 0.3% (n = 360,000) | AID 602163; in the data active means activation above about 7.5%;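 further: 0% = vehicle and 100% = reference activator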
# HTR2A ag: agonists of mouse serotonin 5-HT2A receptor (HTR2A) | CHO-K1 mHTR2A beta-arrestin complementation, luminescence; percent of 30 µM serotonin response | P35363 | actives 0.66% (n = 360,000) | activation, % at 7.6 µM | AID 624169;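 active means activation above a run cutoff, the mean activation of all tested compounds plus 3 SD, cut at about 14% in these data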;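 further: 0% = plate median of compound wells and 100% = 30 µM serotonin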
# TbMetRS inhib: blocks T. brucei methionyl-tRNA synthetase activity | purified T. brucei MetRS, ATP depletion, Kinase-Glo luminescence | inhibition, % at 11.9 µM | actives 0.4% (n = 360,000) | AID 624268;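 active means inhibition above a per-plate cutoff of the control wells' mean inhibition plus 3 SD, cut at about 5.5% in these data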;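 further: 0% = DMSO wells median and 100% = median of wells with control inhibitor compound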
#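 Material: T. brucei methionyl-tRNA synthetase, purified; reagent: substrates ATP, L-methionine and bulk Escherichia coli tRNA; dosing: 11.9 µM single point; timing: 15 min plus 2 h at 25 °C; detection: luminescence of leftover ATP; evaluation: % inhibition; control set: DMSO-only wells as low control; replicates: singlicate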
# MsrA inhibitor: inhibits bovine methionine sulfoxide reductase A; purified bovine MsrA, absorbance read-out; inhibition, % at 15.5 µM; actives 0.75% (n = 360,000); AID 651718; in the data active means inhibition above about 4.5%;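 further: 0% = vehicle wells with enzyme and 100% = reference inhibitor wells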
# AI-2 QS mod: modulators of Vibrio harveyi AI-2 quorum sensing system | Vibrio harveyi JMH597 AI-2 luminescence/OD600 ratio, 9 h; active compounds read low; strain lacks LuxN and CqsS sensors; 0 = neutral-control median | activity change, % at 7.5 µM | actives 0.4% (n = 300,000) | AID 2094; in the data active means activity change below about -75%, passing the limit was not always enough;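 further: luminescence divided by OD600 gain over 9 h not by final OD600 alone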
# AHR act: human AHR activation. P35869. AHR-responsive luciferase reporter cells, luminescence. activation, % at 5 µM. actives 2.5% (n = 320,000); in the data active means activation above about 47%;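 further: 0% = vehicle wells and 100% = reference agonist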
# MOR ag counter: activates human mu opioid receptor in HTR2A counterscreen | AID 624380 | activation, % at 9.3 µM | U2OS OPRM1 beta-arrestin PathHunter, luminescence; DMSO 0%, DAMGO 9.3 µM 100% | shares compounds with HTR2A ag | actives 5.3% (n = 2,300);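 active means mean activation above the mean of DMSO-only wells plus 3 SD, cut at about 0.5% in these data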
# HTR2A ag conf: confirmation of mouse HTR2A serotonin receptor agonists. shares compounds with HTR2A ag. CHO-K1 PathHunter beta-arrestin recruitment, luminescence; DMSO 0%, 30 µM serotonin 100%. activation, % at 7.6 µM. actives 19% (n = 2,300). AID 624381;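 active means mean activation across triplicates above the hit threshold derived in the original primary screen, cut at about 15% in these data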
# An asterisk follows results filed as active; / = no result given. Sampled rows, rich in hits. Any-hit rate of the full collection: about 4.4%.
SMILES,MsrA act,HTR2A ag,TbMetRS inhib,MsrA inhibitor,AI-2 QS mod,AHR act,MOR ag counter,HTR2A ag conf
O=[N+]([O-])c1ccc2c(c1)-c1ccccc1C2O (centres undefined),-3.1,-4.0,1.0,0.7,/,/,/,/
Cn1nc(C(F)(F)F)c2cc(C(=O)Nc3ccc(F)cc3)sc21,-0.6,-6.7,0.4,0.3,12.2,-0.5,/,/
O=C(NCc1cccs1)C1CCCN1C(=O)Nc1cccc(F)c1 (centres undefined),-3.5,16.6*,-0.1,-0.3,-0.3,-1.9,-0.6,-4.5
COc1ccc(C)cc1NC(=O)CCN1CCN(c2ccccc2F)CC1,-1.9,18.0*,-0.1,1.2,2.7,0.7,-0.5,57.2*
COc1cccc(C(=O)N[C@H](C(=O)N2CCC[C@H]2C(=O)NCc2ccccc2)c2ccccc2)c1,/,/,/,0.3,/,/,/,/
Cc1ccccc1NC(=S)NC(NC(=O)c1ccco1)C(Cl)(Cl)Cl (centres undefined),-5.8,16.8*,-0.6,-0.6,-2.2,4.5,-0.6,-5.6
CC(C)Cn1c(=O)c2ccccc2n2c(CCC(=O)NC3CCN(Cc4ccccc4)CC3)nnc12,-4.6,19.4*,-0.2,-0.4,-4.7,4.5,-0.6,6.3
CC1CCN(C(=O)C2CCCN(c3ncnc4c3nc3n4CCCCC3)C2)CC1 (centres undefined),-2.6,3.3,-0.3,0.1,25.0,1.6,/,/
Nc1cc(Cl)nnc1Cl,-2.5,18.7*,-0.3,0.4,7.5,/,-0.8,-2.1
O=C1OC(N2CCN(c3ccccn3)CC2)c2ccccc21 (centres undefined),-2.5,14.7*,-0.1,0.6,45.5,4.5,-0.6,22.6*
O=[N+]([O-])c1cc(S(=O)(=O)N2CCCC2)ccc1N/N=C/c1ccccn1,-1.8,0.9,-0.3,0.2,21.4,0.1,/,/
Cc1nc(NC(=O)c2ccco2)sc1C(=O)O,-4.8,18.6*,3.7,2.8,11.9,8.0,-0.7,-3.2
CCCC[C@@H]1C=C(C(=O)O)[C@H](c2ccc3c(c2)OCO3)N1S(=O)(=O)c1ccc(C)cc1,-9.7,15.8*,-0.8,-1.5,/,0.4,1.3*,6.3
COc1cccc(S(=O)(=O)N(C)C[C@@H]2Oc3ncc(C#CCN(C)C)cc3C(=O)N([C@H](C)CO)C[C@H]2C)c1,0.6,-1.2,0.5,0.3,/,/,/,/
CC(C)c1ccc(S(=O)(=O)/N=C2/C=C(Sc3ncn[nH]3)C(=O)c3ccccc32)cc1,2.5,0.9,1.4,/,/,41.5,/,/
C=CCN1CCc2c(cc(O)c(O)c2Br)[C@@H](c2ccccc2)C1,-1.8,61.2*,-0.4,0.6,18.5,-0.6,0.1,141.0*
COc1ccc(-c2cc(C(=O)N3CCCC3)no2)cc1OC,-2.5,22.5*,0.6,0.2,27.1,6.3,-0.5,0.6
O=c1[nH]nc(N=Nc2c(O)[nH]c3ccc(F)cc23)c(=O)[nH]1,-4.7,0.7,-0.7,-0.8,/,/,/,/
COc1ccc(CC(N)c2csc(NC(=O)Nc3ccc(OC)cc3)n2)cc1 (centres undefined),-0.3,-1.7,0.0,-0.7,/,/,/,/
CC1=C(C(=O)OCc2ccccc2)C(c2ccccc2Br)NC(=O)N1 (centres undefined),-3.2,29.3*,0.1,-0.6,9.2,0.6,-0.5,22.8*
Nc1nc(CN2CCN(c3ccccc3F)CC2)nc(Nc2ccc3c(c2)OCCO3)n1,-12.4,22.5*,-1.3,-0.6,23.5,4.3,-0.8,35.8*
Cc1oc2c(cc(NS(=O)(=O)c3ccc(F)cc3)c3ccccc32)c1C(=O)O,-4.1,4.8,0.4,0.4,11.2,18.9,/,/
CCOC(=O)c1ccc(NC(=O)CSc2nnc(CNC(=O)c3ccccc3F)o2)cc1,-1.8,2.4,-0.6,-1.3,13.9,1.4,/,/
O=c1[nH]c2ccccc2nc1NCc1ccccc1,-6.1,1.6,-0.3,3.0,7.0,-7.5,/,/

# Compound activity deposited in PubChem BioAssay by several laboratories.
